# Screening data from PubChem BioAssay.
# In the library only some 4.9% were active in any assay of this set; here they are far more common.
# CHT inh: human CHT choline transport inhibition | CHT-expressing cells, membrane potential dye, choline response; active compounds read low | AID 488975 | B-score at 10 µM | Q9GZV3 | actives 0.86% (n = 310,000);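 active = B-score over 3 SD under the library average, and starting fluorescence ratio not unusually high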;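 note: choline stimulus applied at its EC90 after an EC20 pre-addition; B-score computed on integrated fluorescence ratio after choline addition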
# Hep lipid drop: hepatic lipid droplet formation modulation; AML12 mouse hepatocytes, oleate lipid droplets, BODIPY imaging; inhibition, % at 6.5 µM; actives 0.4% (n = 240,000); AID 1656;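 active = lipid droplet intensity inhibited by at least 50%, with more than 500 cells counted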
#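 Material: mouse AML12 hepatocyte cell line, fixed after treatment; Timing: compound with oleate, overnight; Technique: high-content imaging of BODIPY-stained droplets and DAPI nuclei; Probe or stimulus: oleate, 100 µM final; Dosing: compound at 6.5 µM only.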
# HSF1 inhib: HSF1 inhibition; NIH3T3-HGL HSE-luciferase, MG132-induced, luminescence 8 h; active compounds read low; activity change, negative = inhibition, % at 7.5 µM (by protocol); actives 0.77% (n = 300,000);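 active = more than half of replicate wells show activity change below -50%, luminescence cut by over half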;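 note: luciferase reports HSF-1 transcriptional activity via heat shock element; 0% = median of DMSO wells and -100% = zero luminescence signal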
# CHT allo act: allosterically activates the human high affinity choline transporter | Q9GZV3 | CHT-expressing cells, membrane potential dye, choline EC20; active compounds read high; LV-AA mutant CHT in HEK293 cells | B-score at 10 µM | actives 0.49% (n = 310,000) | AID 488977;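 active = initial fluorescence not abnormally high and integrated response B-score, plate-corrected, over 3 SD above library mean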
# PHOSPHO1 inh: blocks human PHOSPHO1 phosphatase activity. actives 1.1% (n = 290,000). inhibition, % at 13.3 µM. recombinant PHOSPHO1, absorbance phosphatase assay. Q8TCT1; in the data active = inhibition above about 60%
# Target sequence (Q8TCT1 whole entry, looked up): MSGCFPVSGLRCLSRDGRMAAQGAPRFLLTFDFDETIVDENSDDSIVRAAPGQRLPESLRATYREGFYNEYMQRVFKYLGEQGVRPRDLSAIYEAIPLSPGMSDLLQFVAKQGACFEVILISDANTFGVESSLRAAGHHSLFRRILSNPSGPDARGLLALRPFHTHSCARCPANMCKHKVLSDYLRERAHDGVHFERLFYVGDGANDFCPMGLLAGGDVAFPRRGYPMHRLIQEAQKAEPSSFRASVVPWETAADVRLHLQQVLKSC
# HSF1 activator: increases HSF-1 driven luciferase reporter signal; NIH3T3-HGL HSF-1 luciferase reporter, MG132, 8 h; 100% = twice DMSO control signal; activation, % at 9 µM; actives 1.7% (n = 300,000); AID 504408;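 active = mean replicate activation of at least 50% with a set share of replicates each reaching 50%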;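 note: 0% = median of the neutral control wells and 100% = twice that signal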
# * marks the source's active call; other numbers are inactive results; i = inactive; · = not tested or not shown.
SMILES,CHT inh,Hep lipid drop,HSF1 inhib,CHT allo act,PHOSPHO1 inh,HSF1 activator
Cc1ccc(C)c(NC(=S)c2ccc3ccccc3n2)c1,i,56*,24,i,-14,44
COc1ccccc1C1C(C#N)=C(N)Oc2cc(C)n(Cc3ccccn3)c(=O)c21 (configuration not stated),i,·,-5,i,-9,-30
O=C(O)CC1SC(=O)N(Cc2ccccc2)C1=O (configuration not stated),i,·,-89*,i,19,-92
C=CCNC(=O)CN1c2cccc3cccc(c23)S1(=O)=O,i,-30,-4,i,39,-1
N#CCc1c(C#N)c(N)nc(N2CCN(S(=O)(=O)c3ccccc3F)CC2)c1C#N,i,-2,133,i,18,173*
CN(C)c1ccc(C(CNS(=O)(=O)c2ccc(F)cc2)c2c[nH]c3ccccc23)cc1 (configuration not stated),i,32,1,i,-5,27
O=C1NCCCC1C(=O)N/N=C/c1cccc(Cl)c1 (configuration not stated),i,-4,-5,i,49,4
Cc1ccc(S(=O)(=O)NNC(=O)c2cc([N+](=O)[O-])c(C)c([N+](=O)[O-])c2)cc1,i,·,1,i,·,-14
CCOC(=O)c1ccc(NC(=O)Cn2nc(C)c3ccccc3c2=O)cc1,i,16,-4,i,50,9
COc1ccccc1C(=O)NCc1ccc(-c2nc3ccccc3s2)cc1,i,3,-59*,i,-7,-53
O=C(NCCSCc1ccco1)Nc1ccccc1,i,·,4,i,74*,34
CCOC(=O)c1c(C)n(CCOc2ccccc2)c2ccc(O)cc12,i,5,28,i,30,69*
Clc1ccc(CN=C2Nc3ccccc3CS2)cc1,i,·,57,i,45,66*
CCN(C(=O)CSc1nc(-c2ccccc2)c(-c2ccccc2)[nH]1)C1CCS(=O)(=O)C1 (configuration not stated),i,16,-2,i,56,-2
O=C(CSc1nc2cc(Cl)ccc2s1)c1ccco1,i,·,18,i,91*,18
COc1ccc(C2=NOC(C(=O)N3CCCCCC3)C2)cc1OC (configuration not stated),i,·,-78*,i,9,-83
COc1ccccc1-n1ccnc(SCC(=O)NCc2ccccc2)c1=O,i,·,-55*,i,·,-66
O=C(c1ccccc1)N1N=C(c2ccccc2)CC1c1ccccc1[N+](=O)[O-] (configuration not stated),i,-1,15,i,10,18
O=[N+]([O-])c1ccc(N2CCc3ccccc3C2)cc1,i,-4,71,i,5,73*
COc1ccc(CCNS(=O)(=O)c2cccc(F)c2)cc1OC,i,6,-1,i,46,-8
O=C(O)C1C2C=CC(O2)C1C(=O)Nc1ccc2c(c1)OCCO2 (configuration not stated),i,·,-74*,i,7,-77
Cn1c(=O)c2c(nc(N3CCc4ccccc4C3)n2C)n(C)c1=O,i,-10,1,i,-1,-4
NC(CCCCc1ccccc1)c1cccc2ccccc12 (configuration not stated),i,·,5,11*,·,9
COc1ccc(CNCc2c(O)c(Cl)cc3c(C)c(C)c(=O)oc23)c(OC)c1,i,9,-6,i,42,-1
O=C(Nc1ccc2ccccc2n1)c1ccccc1Br,i,0,34,i,4,71*
SMILES,CHT inh,Hep lipid drop,HSF1 inhib,CHT allo act,PHOSPHO1 inh,HSF1 activator
C=CCn1c(O)c(N=NC(=S)Nc2ccc(OC)c(Cl)c2)c2ccccc21,i,6,7,i,7,55*
CCC(O)C1CCN(C(=O)c2ccc(OC3CCN(Cc4ccccn4)CC3)cc2)CC1 (configuration not stated),i,-12,-10,i,70*,-23
O=C(Oc1csc(=S)n1C(=O)c1ccccc1)c1ccccc1,i,10,-3,i,83*,-1
O=C(CSc1nnc2c(n1)[nH]c1ccccc12)Nc1ccc2c(c1)OCO2,i,9,8,i,78*,13
Cc1ccc(C)c(/C(O)=C2/C(=O)C(=O)N(CCN3CCOCC3)C2c2ccc(C)o2)c1 (configuration not stated),i,·,4,i,10,-3
COc1ccc(C2=NN(S(C)(=O)=O)C(c3ccc4nccnc4c3)C2)cc1 (configuration not stated),i,25,39,i,-12,92*
CCc1ccc(NC(=O)c2sccc2-n2cccc2)cc1,i,-2,15,i,-1,53*
CCOC(=O)c1nn(-c2ccc(Cl)cc2Cl)c(=N)c(C#N)c1C,i,0,4,i,10,43
COC(=O)c1cn(NC(=O)c2cc(OC)c(OC)c(OC)c2)c(=O)c2ccccc12,i,·,-5,i,12,21
Cc1ccc(-c2ccc(=O)[nH]n2)cc1,i,-4,24,i,-1,55*
O=C(CCC(=O)c1cccs1)c1cccs1,i,-2,30,i,1,55*
O=C(NNC(=S)NC(=O)c1ccco1)c1ccc(NC(=O)c2ccccc2)cc1,i,7,9,i,71*,-11
O=C(COc1ccccc1)N1CCCC1,i,3,-1,i,46,-10
O=C(NCC(=O)N(c1ccccc1)C(C(=O)NC1CCCCC1)c1cccnc1)c1cccs1 (configuration not stated),i,6,8,i,63*,20
CC(Sc1nnc2ccccn12)C(N)=O (configuration not stated),i,-4,31,i,12,76*
Cc1cc(C)nc(Nc2n[nH]c(COc3ccc(Cl)cc3)n2)n1,i,·,-1,i,-9,-8
COc1ccc(OC)c2c1C(=O)c1ccccc1C2=O,i,·,5,i,95*,-2
Cc1ccc(NC(=O)CN2C(=O)c3ccccc3S2(=O)=O)cc1C,i,-6,-12,i,28,-4
COC(=O)c1ccc(C2=NOC(C)(c3sc(-c4ccccc4)nc3C)C2)cc1 (configuration not stated),i,20,8,i,44,-18
O=C(COC(=O)Cn1cnc2ccccc21)Nc1cc(S(=O)(=O)N2CCOCC2)ccc1Cl,i,-5,-1,i,-10,8
CCOc1ccc(/C=C/C(=O)Oc2ccc(OC)cc2)cc1,i,-7,1,i,32,7
Cc1ccc(-c2c(C(=O)N/N=C/c3cccnc3)nnn2-c2nonc2N)cc1,i,1,-1,i,31,3
Cc1ccc(N/C(N)=N/c2nc(CSc3ccc(C)cc3)cc(=O)[nH]2)cc1,·,-5,·,·,26,·
